Assay [1] addresses Poly [ADP-ribose] polymerase 1 (Homo sapiens) (UniProt P09874). The experiment in a line: Inhibition of human full-length PARP1 expressed in bacterial expression system assessed as reduction in enzyme mediated autoPARylation at 100 uM using NAD+ as substrate preincubated for 30 mins followed by substrate addition and measured after 2 hrs by immunoblot analysis. Particulars: time 2.5 hrs. The essentials: (§1)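 Full-length human PARP1 or PARP2, expressed recombinantly in and purified from bacteria, auto-PARylated without or with 100 μM compound. Read-out was immunoblot with an anti-PAR antibody. Loading control was anti-His₆ for PARP1 and anti-PARP2 antibody for PARP2. Signal was quantified by densitometry normalized to the loading control, with significance testing.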
(In general: In western blotting, separated proteins are transferred to a membrane and probed.)

Assay [2] has as its target T1, Poly [ADP-ribose] polymerase 2 (Homo sapiens, UniProt Q9UGN5). The experiment in a line: Inhibition of human full-length PARP2 expressed in bacterial expression system assessed as reduction in enzyme mediated autoPARylation at 100 uM using NAD+ as substrate preincubated for 30 mins followed by substrate addition and measured after 2 hrs by immunoblot analysis. The settings on record: time 2.5 hrs. The essentials: as §1

Assay [3] has as its target T2, Poly [ADP-ribose] polymerase tankyrase-1 (Homo sapiens) (UniProt O95271).
T2 sequence (whole entry): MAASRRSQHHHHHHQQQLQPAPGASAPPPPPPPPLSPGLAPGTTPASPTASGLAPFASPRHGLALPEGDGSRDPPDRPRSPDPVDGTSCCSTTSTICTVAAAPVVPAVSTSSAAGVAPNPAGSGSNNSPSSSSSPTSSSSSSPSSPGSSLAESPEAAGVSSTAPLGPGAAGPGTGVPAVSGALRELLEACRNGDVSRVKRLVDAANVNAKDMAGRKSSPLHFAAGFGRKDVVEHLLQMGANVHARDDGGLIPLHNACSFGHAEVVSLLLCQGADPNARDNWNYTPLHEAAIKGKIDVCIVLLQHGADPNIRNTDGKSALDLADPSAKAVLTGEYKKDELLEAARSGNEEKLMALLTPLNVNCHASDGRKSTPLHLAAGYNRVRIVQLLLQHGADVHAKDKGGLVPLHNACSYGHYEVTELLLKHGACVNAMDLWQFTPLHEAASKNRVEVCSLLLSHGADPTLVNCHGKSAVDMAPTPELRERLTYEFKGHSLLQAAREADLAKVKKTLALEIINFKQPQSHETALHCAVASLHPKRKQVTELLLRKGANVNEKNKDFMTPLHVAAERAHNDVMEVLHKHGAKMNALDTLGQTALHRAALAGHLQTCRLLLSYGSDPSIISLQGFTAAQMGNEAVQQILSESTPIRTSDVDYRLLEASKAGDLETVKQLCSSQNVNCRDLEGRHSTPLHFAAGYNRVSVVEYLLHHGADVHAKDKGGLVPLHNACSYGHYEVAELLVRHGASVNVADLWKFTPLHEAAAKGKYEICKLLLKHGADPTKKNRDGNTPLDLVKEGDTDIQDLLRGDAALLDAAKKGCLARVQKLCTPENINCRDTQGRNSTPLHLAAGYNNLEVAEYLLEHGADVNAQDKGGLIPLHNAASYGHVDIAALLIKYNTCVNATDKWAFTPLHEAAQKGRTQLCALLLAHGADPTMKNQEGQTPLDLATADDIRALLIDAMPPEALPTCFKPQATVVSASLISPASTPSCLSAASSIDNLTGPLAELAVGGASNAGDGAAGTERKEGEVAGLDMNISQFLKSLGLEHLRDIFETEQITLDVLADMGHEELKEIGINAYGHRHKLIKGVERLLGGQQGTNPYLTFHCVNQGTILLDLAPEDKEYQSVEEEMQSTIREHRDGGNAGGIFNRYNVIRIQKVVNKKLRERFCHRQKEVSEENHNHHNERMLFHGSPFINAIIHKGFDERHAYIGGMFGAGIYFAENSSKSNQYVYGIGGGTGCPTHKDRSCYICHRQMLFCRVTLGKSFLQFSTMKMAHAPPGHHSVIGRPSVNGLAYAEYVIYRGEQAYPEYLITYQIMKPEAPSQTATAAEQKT
Kind of assay: Inhibition of human PARP5a catalytic domain expressed in bacterial expression system assessed as reduction in enzyme mediated autoPARylation at 100 uM using NAD+ as substrate measured after 2 hrs by immunoblot analysis. The essentials: (§2)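 Catalytic domains of human PARP5a (PARylation) and PARP10 (MARylation), bacterially expressed and purified, were auto-ADP-ribosylated with NAD⁺ without or with 100 μM compound. Detection was by immunoblot using the AF1521 macrodomain pan-ADPr binding reagent, with anti-His₆ loading control. Densitometry was normalized to the loading control.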

For assay [4], the target named is T3, Protein mono-ADP-ribosyltransferase PARP10 (Homo sapiens) (UniProt Q53GL7).
T3 sequence (whole entry): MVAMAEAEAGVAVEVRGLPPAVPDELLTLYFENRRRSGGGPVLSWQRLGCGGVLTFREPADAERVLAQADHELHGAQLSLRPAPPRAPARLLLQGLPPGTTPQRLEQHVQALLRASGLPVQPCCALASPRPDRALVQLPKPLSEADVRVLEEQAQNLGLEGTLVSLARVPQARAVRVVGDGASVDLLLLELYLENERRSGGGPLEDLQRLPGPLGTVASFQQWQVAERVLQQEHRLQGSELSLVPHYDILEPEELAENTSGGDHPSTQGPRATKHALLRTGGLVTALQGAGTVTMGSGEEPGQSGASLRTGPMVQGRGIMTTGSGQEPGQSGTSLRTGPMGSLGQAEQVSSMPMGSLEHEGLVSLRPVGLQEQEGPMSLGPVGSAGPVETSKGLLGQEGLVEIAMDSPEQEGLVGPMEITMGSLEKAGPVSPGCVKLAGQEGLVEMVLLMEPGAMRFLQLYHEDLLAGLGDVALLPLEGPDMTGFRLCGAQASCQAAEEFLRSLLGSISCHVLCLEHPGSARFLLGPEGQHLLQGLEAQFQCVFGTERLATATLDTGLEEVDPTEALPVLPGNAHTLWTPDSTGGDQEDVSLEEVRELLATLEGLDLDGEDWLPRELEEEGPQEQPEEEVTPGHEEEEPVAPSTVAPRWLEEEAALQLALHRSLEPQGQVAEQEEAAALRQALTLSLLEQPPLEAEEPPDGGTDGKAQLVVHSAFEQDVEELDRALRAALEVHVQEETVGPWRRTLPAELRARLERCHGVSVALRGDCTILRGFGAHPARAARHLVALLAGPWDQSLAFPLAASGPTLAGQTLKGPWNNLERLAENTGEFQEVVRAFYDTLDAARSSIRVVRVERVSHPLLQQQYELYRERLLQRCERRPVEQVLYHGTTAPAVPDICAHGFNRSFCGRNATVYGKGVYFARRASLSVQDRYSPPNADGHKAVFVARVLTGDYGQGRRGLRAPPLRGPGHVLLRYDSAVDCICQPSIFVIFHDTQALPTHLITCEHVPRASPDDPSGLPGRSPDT
Kind of assay: Inhibition of human PARP10 catalytic domain expressed in bacterial expression system assessed as reduction in enzyme mediated autoPARylation at 100 uM using NAD+ as substrate measured after 2 hrs by immunoblot analysis. The essentials:
as §2

Assay [5] deals with HAP1. Kind of assay: Inhibition of PARP in human HAP1 cell lysates assessed as reduction in protein ADP-ribosylation at 100 uM using NAD+ as substrate measured after 2 hrs by immunoblot analysis. Format: subcellular. The essentials: (§3)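 HAP1 or HAP1/PARP1-KO cell lysates were ADP-ribosylated without or with 100 μM compound. Protein ADP-ribosylation was detected by immunoblot with the AF1521 macrodomain pan-ADPr binding reagent, with anti-GAPDH as loading control. Densitometric signal was normalized to loading control and tested for significance.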

For assay [6], the system named is HAP1. The experiment in a line: Inhibition of PARP in human HAP1 PARP1-KO cell lysates assessed as reduction in protein ADP-ribosylation at 100 uM using NAD+ as substrate measured after 2 hrs by immunoblot analysis. Format: subcellular. The essentials: as §3
The target of assay [7] is T4, Protein mono-ADP-ribosyltransferase PARP10 (Homo sapiens, UniProt Q53GL7).
T4 sequence (Q53GL7 whole entry): T3 sequence (whole entry)
The experiment in a line: Inhibition of human PARP10 catalytic domain expressed in bacterial expression system assessed as reduction in enzyme mediated autoPARylation using NAD+ as substrate measured after 2 hrs by immunoblot analysis.

Assay [8] deals with T1, Poly [ADP-ribose] polymerase 2. The experiment in a line: Inhibition of human full-length PARP2 expressed in bacterial expression system assessed as reduction in enzyme mediated autoPARylation using NAD+ as substrate preincubated for 30 mins followed by substrate addition and measured after 2 hrs by immunoblot analysis.

Data on ten compounds can be found in ChEMBL document CHEMBL6127150, “Discovery of PARP1-Sparing Inhibitors for Protein ADP-Ribosylation” (ACS Med Chem Lett, 2024).

pIC50: −log10 of the molar value. Active and inactive are the calls of the source. The calls are words filed in the database; no cut-off is given here.

The pIC50 is the IC50 on a negative log10 scale, so that one unit is a factor of ten.

Chain of Poly [ADP-ribose] polymerase 1 (Homo sapiens) (P09874 whole entry): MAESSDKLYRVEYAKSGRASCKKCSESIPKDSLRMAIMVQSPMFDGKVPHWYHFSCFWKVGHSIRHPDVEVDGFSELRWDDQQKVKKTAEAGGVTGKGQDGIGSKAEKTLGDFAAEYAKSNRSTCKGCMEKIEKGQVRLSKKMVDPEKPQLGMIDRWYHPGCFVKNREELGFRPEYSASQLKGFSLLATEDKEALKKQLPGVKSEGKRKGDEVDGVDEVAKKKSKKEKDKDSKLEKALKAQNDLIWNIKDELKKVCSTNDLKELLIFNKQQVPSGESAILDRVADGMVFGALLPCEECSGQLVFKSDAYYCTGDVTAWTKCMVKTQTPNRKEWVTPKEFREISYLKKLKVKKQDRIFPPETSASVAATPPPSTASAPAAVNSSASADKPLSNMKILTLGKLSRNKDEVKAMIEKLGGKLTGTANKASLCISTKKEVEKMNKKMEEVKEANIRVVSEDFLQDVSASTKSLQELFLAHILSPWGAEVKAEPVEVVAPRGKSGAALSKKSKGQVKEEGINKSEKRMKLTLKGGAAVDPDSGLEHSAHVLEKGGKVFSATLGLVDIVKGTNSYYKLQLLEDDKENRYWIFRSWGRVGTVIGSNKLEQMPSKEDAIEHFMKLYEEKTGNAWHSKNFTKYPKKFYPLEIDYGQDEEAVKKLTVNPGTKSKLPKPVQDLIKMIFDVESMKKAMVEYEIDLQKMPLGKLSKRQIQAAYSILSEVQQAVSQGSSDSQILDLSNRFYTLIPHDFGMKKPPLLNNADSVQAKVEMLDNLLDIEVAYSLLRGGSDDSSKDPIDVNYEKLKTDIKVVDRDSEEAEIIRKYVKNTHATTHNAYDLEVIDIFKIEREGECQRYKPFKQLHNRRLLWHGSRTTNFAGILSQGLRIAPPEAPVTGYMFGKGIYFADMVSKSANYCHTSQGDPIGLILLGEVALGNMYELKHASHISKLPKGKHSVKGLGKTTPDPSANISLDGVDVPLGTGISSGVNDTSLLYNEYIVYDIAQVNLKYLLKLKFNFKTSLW
T1 sequence (Q9UGN5 whole entry): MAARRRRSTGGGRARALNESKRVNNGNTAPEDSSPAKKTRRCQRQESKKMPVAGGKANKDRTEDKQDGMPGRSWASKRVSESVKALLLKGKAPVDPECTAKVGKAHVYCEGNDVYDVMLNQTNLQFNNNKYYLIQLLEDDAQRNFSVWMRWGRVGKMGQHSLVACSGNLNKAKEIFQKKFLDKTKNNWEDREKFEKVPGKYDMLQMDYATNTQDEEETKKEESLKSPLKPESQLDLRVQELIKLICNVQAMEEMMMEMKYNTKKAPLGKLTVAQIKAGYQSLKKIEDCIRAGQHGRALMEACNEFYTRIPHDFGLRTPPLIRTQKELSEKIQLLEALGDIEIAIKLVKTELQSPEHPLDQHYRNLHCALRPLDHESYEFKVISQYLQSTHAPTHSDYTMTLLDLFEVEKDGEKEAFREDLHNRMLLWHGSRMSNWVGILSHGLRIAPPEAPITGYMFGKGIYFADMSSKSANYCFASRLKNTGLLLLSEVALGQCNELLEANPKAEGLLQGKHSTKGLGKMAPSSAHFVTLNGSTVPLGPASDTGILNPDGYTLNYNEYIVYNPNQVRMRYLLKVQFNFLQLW

As to `CC(=O)c1cccc(CCOc2ccc(F)cc2C(N)=O)c1`, in assay [1], the inhibition result was “inactive”. The inhibition entry in assay [2], in assay [3], in assay [4], in assay [5] and in assay [6] was “Active” each time. The pIC50 in assay [7] was 4.43; in assay [8], 4.29.
In the case of `CC(=O)c1cccc(COc2ccccc2C(N)=O)c1`, the inhibition result in assay [1] is “inactive”. Moreover, the inhibition result in assay [2], in assay [3], in assay [4], in assay [5] and in assay [6] was “Active” in each case. Moreover, the results for the pIC50 in assay [7] and in assay [8] were 4.82 and 3.99, respectively.
For `CC(=O)c1cc(COc2ccccc2C(N)=O)ccc1F`, the inhibition result in assay [1] is “inactive”. For the same compound, the inhibition entry in assay [2], in assay [3], in assay [4], in assay [5] and in assay [6] was “Active” throughout. Also, the pIC50 was 4.40 in assay [7] and 4.30 in assay [8].
With `O=C(c1cc(Cc2n[nH]c(=O)c3ccccc23)ccc1F)N1CCN(C(=O)C2CC2)CC1`, the inhibition result in assay [5] and in assay [6] was “Active” in each case.
With `CC(=O)c1cccc(CCOc2ccccc2C(N)=O)c1`, in assay [1], the inhibition entry is “inactive”. In addition, the inhibition result in assay [2], in assay [3], in assay [4], in assay [5] and in assay [6] was “Active” in each case. Further, the results for the pIC50 in assay [7] and in assay [8] were 4.32 and 4.22, respectively.
Regarding `CC(=O)c1cccc(CNc2ccccc2C(N)=O)c1`, the inhibition result in assay [1] was “inactive”.
Turning to `CC(=O)c1cccc(CCCOc2ccccc2C(N)=O)c1`, the inhibition result in assay [2] is “Active”.
On the same count and under the same terms, in the case of `CC(=O)c1cccc([C@H](C)Oc2ccccc2C(N)=O)c1` it was “Active”; in that of `CC(=O)c1cccc([C@@H](C)Oc2ccccc2C(N)=O)c1`, “Active”.
In the case of `CC(=O)c1cccc(C(=O)Nc2ccccc2C(N)=O)c1`, the inhibition entry in assay [1] was “inactive”.
